Compounds with a hit are over-represented: about 2.5% of the library has one in this group of screens.
SENP8 block-1 = human SENP8 protease inhibitors, primary screen, biochemical, fluorescence, Nedd8 protein substrate, uHTS; Sentrin-specific protease 8 (Homo sapiens), Q96LD8; recombinant SENP8; inhibition, % at 20 µM; 360,000 tested, 0.64% active; AID 602440, 2012; in the data active = inhibition mostly above about 40%, no sharp cut-off; inactive = mostly below about 27%
Target sequence (Q96LD8 whole entry, looked up): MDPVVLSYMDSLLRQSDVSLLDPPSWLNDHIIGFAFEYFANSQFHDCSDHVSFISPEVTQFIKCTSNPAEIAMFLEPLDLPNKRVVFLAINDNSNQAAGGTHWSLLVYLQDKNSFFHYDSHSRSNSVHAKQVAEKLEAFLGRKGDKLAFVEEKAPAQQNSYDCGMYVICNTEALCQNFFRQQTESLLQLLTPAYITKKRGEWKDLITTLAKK
SENP1 inh = human SENP1 catalytic domain inhibitors, primary screen, biochemical, FRET, uHTS; 360,000 tested, 0.21% active; recombinant SENP1 catalytic domain, CyPet-SUMO1-YPet FRET cleavage; Sentrin-specific protease 1 (Homo sapiens), Q9P0U3; inhibition, % at 10 µM;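 active = inhibition at least 30% at 10 µM, raw YFP signal under a set limit, fluorescence ratio 0.5 to 1.5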;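 also: 0% = enzyme with DMSO and 100% = no enzyme wells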
Target sequence (Q9P0U3 419-644 limits assumed): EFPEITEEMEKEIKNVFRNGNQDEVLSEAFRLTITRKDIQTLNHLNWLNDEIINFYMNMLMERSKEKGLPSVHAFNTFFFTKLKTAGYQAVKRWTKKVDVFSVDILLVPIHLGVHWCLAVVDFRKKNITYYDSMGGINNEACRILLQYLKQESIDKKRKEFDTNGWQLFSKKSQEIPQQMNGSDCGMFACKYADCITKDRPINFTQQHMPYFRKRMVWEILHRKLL
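system = hSENP1 catalytic domain, recombinant | reagent = SFCypet-SUMO1-SFYpet substrate at 25 nM | doses = one dose per compound, 10 µM, 0.5% DMSO | incubation = enzyme reaction for 50 min at room temperature, dark | measured by = FRET, CFP and YFP emission | controls = no-enzyme low, enzyme-DMSO high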
SENP7 block = SENP7 protease inhibitors, primary screen, biochemical, luminescence, uHTS. Sentrin-specific protease 7 (Homo sapiens), Q9BQF6. recombinant SENP7, Z-RLRGG-aminoluciferin luminescence, 40 min. inhibition, % at 5 µM. 330,000 tested, 1.5% active;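 active = inhibition above about 50% at the single test dose, limit read from the data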;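 also: plate controls were DMSO with enzyme for no effect and no enzyme buffer wells for full effect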
SENP6 block = SENP6 protease inhibitors, primary screen, biochemical, luminescence, uHTS. Sentrin-specific protease 6 (Homo sapiens), Q9GZR1. Recombinant SENP6 catalytic domain, aminoluciferin luminescence. inhibition, % at 10 µM. 330,000 tested, 1.8% active;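 active = inhibition above about 50% at the single tested dose, limit read from the data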;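 also: plate controls were DMSO wells with enzyme for no effect and DMSO wells lacking enzyme for full effect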
SENP8 block-2 = SENP8 protease inhibitors, primary screen, biochemical, luminescence; Sentrin-specific protease 8 (Homo sapiens), Q96LD8; purified SENP8, Z-RLRGG-aminoluciferin cleavage; inhibition, % at 10 µM; 330,000 tested, 1.2% active; in the data active = inhibition above about 50%
SENP8 conf = SENP8 protease inhibitors, retest, confirmation, biochemical, luminescence, single concentration | shares compounds with SENP7 block | Recombinant SENP8, Z-RLRGG-aminoluciferin luminescence, 60 min | inhibition, % at 12.5 µM | 6,200 tested, 40% active | AID 488912, 2010;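 active = mean inhibition across replicates above about 50%, limit read from the data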
SENP6 conf = SENP6 protease inhibitors, confirmation, biochemical, luminescence, single concentration | shares compounds with SENP7 block | recombinant SENP6, Z-RLRGG-aminoluciferin luminescence | inhibition, % at 12.5 µM | 6,200 tested, 58% active | AID 488915, 2010
SENP7 confirm = SENP7 protease inhibitors, retest, confirmation, biochemical, luminescence, single concentration | shares compounds with SENP7 block | recombinant SENP7, Z-RLRGG-aminoluciferin luminescence, 40 min | inhibition, % at 12.5 µM | 6,200 tested, 69% active | AID 488917, 2010
Casp3 select = caspase-3 protease inhibitors, confirmation, selectivity assay for SENP inhibitor project, biochemical, single concentration. 6,200 tested, 60% active. shares compounds with SENP7 block. inhibition, % at 12.5 µM. purified caspase-3, Z-DEVD-aminoluciferin luminescence, 60 min. AID 488918, 2010;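 active = mean inhibition above about 50%, limit read from the data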;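 also: plate controls were enzyme with DMSO for no effect and wells without caspase-3 for full effect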
Target sequence (P42574 28-227 limits assumed): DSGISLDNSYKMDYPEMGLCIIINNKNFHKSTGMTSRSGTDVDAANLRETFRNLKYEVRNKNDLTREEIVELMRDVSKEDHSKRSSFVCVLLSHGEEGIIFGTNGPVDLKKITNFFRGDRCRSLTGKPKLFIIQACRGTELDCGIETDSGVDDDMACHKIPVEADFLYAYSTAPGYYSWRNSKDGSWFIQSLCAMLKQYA
SENP luc ctr = interferes with luciferase luminescence in SENP counter-screen. shares compounds with SENP7 block. Pre-incubated SENP8/Z-RLRGG-aminoluciferin, luciferase luminescence interference. inhibition, % at 12.5 µM. 6,200 tested, 39% active. AID 488919;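 active = mean inhibition above about 50% when retested at one dose, limit read from the data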;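 also: plate controls were DMSO wells with completed reaction for no effect and substrate without enzyme for full effect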
The depositor's hits bear a star.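 The calls were made as follows, unless noted: active = mean inhibition above about 50% in the one-dose retest (limit read from the data); inactive = the rest.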

Results for CCOC(=O)c1c(N)sc(C(=O)Nc2ccc3c(c2)OCO3)c1C ?
SENP8 block-1: 1.4; SENP1 inh: -4.6; SENP7 block: 97.6*; SENP6 block: 97.0*; SENP8 block-2: 92.4*; SENP8 conf: 10.3; SENP6 conf: 97.7*; SENP7 confirm: 102.6*; Casp3 select: 95.6*; SENP luc ctr: 96.1*

How did Nc1cccc2c1C(=O)N(c1ccccc1)C2=O do in these assays?
SENP8 block-1: -428.7; SENP1 inh: -50.0; SENP7 block: 0.9; SENP6 block: -4.5; SENP8 block-2: 0.9

What do the screens show for `COc1ccc(C)cc1Nc1nc(N)c2ccccc2n1`?
SENP8 block-1: -47.4; SENP1 inh: -1.8; SENP7 block: 1.8; SENP6 block: 10.2; SENP8 block-2: 0.2

Results for CN(C)C(=O)COc1ncnc2sc(-c3ccccc3)cc12 ?
SENP8 block-1: -19.7; SENP1 inh: -10.2; SENP7 block: -0.4; SENP6 block: 2.9; SENP8 block-2: 1.9

Results for O=C(CSc1nnc2ccccn12)Nc1nsc(-c2ccccc2)n1 ?
SENP8 block-1: -39.9; SENP1 inh: -0.7; SENP7 block: -0.2; SENP6 block: -3.0; SENP8 block-2: -2.9

What do the screens show for `C(#Cc1ccc2c(c1)COc1c3ccccc3nn1-2)c1ccccc1`?
SENP8 block-1: -84.0; SENP1 inh: -20.6; SENP7 block: 61.4*; SENP6 block: 76.4*; SENP8 block-2: 73.8*; SENP8 conf: 26.2; SENP6 conf: 30.8; SENP7 confirm: 56.6*; Casp3 select: 40.9; SENP luc ctr: 49.4

How did N#C/C(=C/c1ccco1)c1nc2ccccc2s1 do in these assays?
SENP8 block-1: -9.5; SENP1 inh: -27.7; SENP7 block: 77.8*; SENP6 block: 38.5; SENP8 block-2: 85.8*; SENP8 conf: 81.8*; SENP6 conf: 86.5*; SENP7 confirm: 95.0*; Casp3 select: 85.2*; SENP luc ctr: 54.9*

How did COc1cccc(CNc2nc(NC(C)C)nc3ccsc23)c1 do in these assays?
SENP8 block-1: -41.2; SENP1 inh: 0.9

Results for C/C(=N\NC(=O)c1cc(Br)ccc1O)c1cccs1 ?
SENP8 block-1: -230.6; SENP1 inh: -1.5; SENP7 block: 19.3; SENP6 block: 63.3*; SENP8 block-2: 33.7; SENP8 conf: 27.0; SENP6 conf: 39.1; SENP7 confirm: 29.8; Casp3 select: 40.4; SENP luc ctr: 3.7

Results for CC(Nc1ccc2ccccc2c1)C(=O)N/N=C/c1ccncc1 (centres undefined) ?
SENP8 block-1: 18.4; SENP1 inh: 9.5; SENP7 block: 31.5; SENP6 block: 56.2*; SENP8 block-2: 47.7; SENP8 conf: -22.7; SENP6 conf: -17.1; SENP7 confirm: -5.6; Casp3 select: -6.4; SENP luc ctr: -5.6

What do the screens show for `CCN(CC)c1ccc(C(=O)Nc2cccc(F)c2)cc1`?
SENP8 block-1: -154.7; SENP1 inh: -2.4; SENP7 block: 59.3*; SENP6 block: 83.7*; SENP8 block-2: 59.3*; SENP8 conf: 70.7*; SENP6 conf: 74.1*; SENP7 confirm: 92.6*; Casp3 select: 63.7*; SENP luc ctr: 67.8*

What do the screens show for `COc1ccc(C2CC(c3cccs3)=NN2C(=O)CSc2nc(=O)n3cc(C)ccc3n2)cc1` (centres undefined)?
SENP8 block-1: -67.6; SENP1 inh: -11.0; SENP7 block: 5.8; SENP6 block: -0.6; SENP8 block-2: -0.5

What do the screens show for `Cc1ccc(NC2=C/C(=N/S(=O)(=O)c3cccs3)c3ccccc3C2=O)cc1`?
SENP8 block-1: 94.1*; SENP1 inh: 3.8; SENP7 block: 69.3*; SENP6 block: 77.2*; SENP8 block-2: 46.1; SENP8 conf: 10.3; SENP6 conf: 54.4*; SENP7 confirm: 12.1; Casp3 select: 2.7; SENP luc ctr: -5.2

What do the screens show for `Cc1oncc1C(=O)Nc1ccc2ccccc2c1`?
SENP8 block-1: -7.6; SENP1 inh: -1.2; SENP7 block: 80.9*; SENP6 block: 87.7*; SENP8 block-2: 67.3*; SENP8 conf: 24.9; SENP6 conf: 65.2*; SENP7 confirm: 95.7*; Casp3 select: 75.4*; SENP luc ctr: 77.2*

What do the screens show for `CCNC(=S)Nc1ccc(Cc2nc3ccccc3[nH]2)cc1`?
SENP8 block-1: 9.3; SENP1 inh: 2.9; SENP7 block: -5.2; SENP6 block: -1.4; SENP8 block-2: -9.8

What do the screens show for `CN(C)c1ccc(-c2noc(-c3ccccc3O)n2)cc1`?
SENP8 block-1: -50.1; SENP1 inh: -0.1; SENP7 block: 90.0*; SENP6 block: -24.5; SENP8 block-2: 27.3; SENP8 conf: 10.6; SENP6 conf: 19.0; SENP7 confirm: 17.4; Casp3 select: 49.5; SENP luc ctr: 11.9

What do the screens show for `O=C(c1ccccc1-c1nc(-c2ccc(Cl)cc2)no1)N1CCCC1`?
SENP8 block-1: 12.1; SENP1 inh: 0.2; SENP7 block: -17.2; SENP6 block: -11.1; SENP8 block-2: -2.0

Results for Cc1ccc(F)cc1NC(=O)COC(=O)COc1ccc(C#N)cc1 ?
SENP8 block-1: 6.9; SENP1 inh: 4.0; SENP7 block: -4.5; SENP6 block: -10.5; SENP8 block-2: -3.0

Results for O=C(Nc1ccc2oc(-c3ccccc3Cl)nc2c1)c1ncn[nH]1 ?
SENP8 block-1: -257.1; SENP1 inh: -1.1; SENP7 block: 23.6; SENP6 block: 52.1*; SENP8 block-2: 34.9; SENP8 conf: 24.2; SENP6 conf: 20.5; SENP7 confirm: 28.5; Casp3 select: 25.7; SENP luc ctr: 0.5

What do the screens show for `O=C(CCCc1nc2ccccc2s1)NC1CCOC1=O` (centres undefined)?
SENP8 block-1: 6.4; SENP1 inh: -1.4; SENP7 block: 3.8; SENP6 block: -6.2; SENP8 block-2: 3.6

Assay outcomes: PubChem BioAssay, Sanford-Burnham Center for Chemical Genomics
